In PMC9050490 (RSC Advances, 2020):

Key:
HepG2 cells = test: MTT antiproliferative assay, HepG2; format: cell-based, human
How it was run: (§1)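 Cells were pre-incubated 24 h at 37 °C under 5% CO2, then exposed to a range of test compound concentrations dissolved in culture medium. MTT (5 mg mL−1 solution) was added for 4 h and formazan dissolved in DMSO. Absorbance was read at 630 nm. IC50 came from a non-linear curve fit, and growth inhibition was also reported.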

Karpas299 cells = test: MTT antiproliferative assay, Karpas299; format: cell-based
How it was run: as §1

PC-3 cells = test: MTT antiproliferative assay, PC-3; format: cell-based; details: Homo sapiens, PC-3, read-out: Antiproliferative activity IC50
How it was run: as §1

A549 cells = test: MTT antiproliferative assay, A549; format: cell-based; details: Homo sapiens, A549, read-out: Antiproliferative activity IC50
How it was run: as §1

MCF-7 cells = test: MTT antiproliferative assay, MCF-7; format: cell-based; details: Homo sapiens, MCF7, read-out: Antiproliferative activity IC50
How it was run: as §1

| IC50 (PC-3 cells) | IC50 (HepG2 cells; Homo sapiens, HepG2, read-out: Antiproliferative activity IC50) | IC50 (A549 cells) | IC50 (MCF-7 cells) | IC50 (Karpas299 cells; Homo sapiens, KARPAS-299, read-out: Antiproliferative activity IC50) | SMILES | growth inhibition (HepG2 cells; HepG2, 2 μg mL^−1, MTT) | growth inhibition (HepG2 cells; HepG2, 20 μg mL^−1, MTT) | growth inhibition (Karpas299 cells; Karpas299, 2 μg mL^−1, MTT) | growth inhibition (Karpas299 cells; Karpas299, 20 μg mL^−1, MTT) | inhibition at 2 µg/mL (HepG2 cells; Homo sapiens, HepG2, read-out: growth inhibition, HepG2, 2 μg mL^−1, MTT) | inhibition at 20 µg/mL (HepG2 cells; Homo sapiens, HepG2, read-out: growth inhibition, HepG2, 20 μg mL^−1, MTT) |
| --- | --- | --- | --- | --- | --- | --- | --- | --- | --- | --- | --- |
|  |  |  |  |  | CC1(C)[C@@H](O)CC[C@]2(C)[C@H]3C(=O)C=C4[C@@H]5C[C@@](C)(C(=O)N6CCN(C(=O)c7ccc(Cl)cc7)CC6)CC[C@]5(C)CC[C@@]4(C)[C@]3(C)CC[C@@H]12 [Compound 4i, 3β-Hydroxy-30-(4-(4-chlorobenzoyl)-1-piperazinyl)-olean-12-ene-11,30-dione] | 0.00% | 19.10% | 0.00% | 12.76% |  |  |
| 7.33 µM | 10.6 µM | 1.49 µM | 4.09 µM | 2.82 µM | C[C@@H](Oc1cc(-c2cnn(C3CCNCC3)c2)cnc1N)c1c(Cl)ccc(F)c1Cl [Crizotinib] |  |  |  |  | 27.1% | 97.8% |
